From ChEMBL document CHEMBL3797154, “Design and Synthesis of 1-((1,5-Bis(4-chlorophenyl)-2-methyl-1H-pyrrol-3-yl)methyl)-4-methylpiperazine (BM212) and N-Adamantan-2-yl-N'-((E)-3,7-dimethylocta-2,6-dienyl)ethane-1,2-diamine (SQ109) Pyrrole Hybrid Derivatives: Discovery of Potent Antitubercular Agents Effective against …” (J Med Chem, 2016)
Converted amounts (≈) assume the structure as drawn. The source made the active and inactive calls. The calls are words filed in the database; no cut-off is given here.

Assays:
[1] = tested on: Mycobacterium tuberculosis; assay: Antimicrobial activity against Mycobacterium tuberculosis; assay type: functional
[2] = tested on: Mycobacterium tuberculosis; assay: Antimycobacterial activity against Mycobacterium tuberculosis H37Rv ATTC 27294 assessed as inhibition of mycobacterial growth incubated for 7 days; assay type: functional
Summary of the method: (§1)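 MIC by HT-SPOTi on Middlebrook 7H10 agar with 0.05% (v/v) glycerol and 10% (v/v) OADC in 96-well format. Compounds dissolved at 50 mg/mL (stock), two-fold serial dilutions, final 500-0.5 µg/mL. Each well spotted with 2 µL early-to-midlog culture (2x10^3 CFU), incubated at 37 °C until distinct spots in control wells. DMSO-only and isoniazid controls; triplicate.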

[3] = Cytotoxic activity against human THP1 cells assessed as reduction in cell viability incubated for 48 hrs by […] based assay; parameters: species or system THP-1; conditions: for GI50: thp-1, 48 h; for GI50 at 48 h: THP1 cells
Summary of the method: (§2)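 RAW264.7 or THP-1 cells were grown in RPMI-1640 with 10% FBS and seeded at 10^5 cells/mL. Compound was two-fold serially diluted from a 50 mg/mL stock, with a solvent-control row. Plates were held 48 h at 37 °C in 5% CO2. Wells were washed twice with PBS, with centrifugation between washes for THP-1, then given fresh RPMI plus 0.01% […]. After overnight incubation, fluorescence was read at 560/590 nm and GIC50 derived.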

Mycolicibacterium aurum [4] = assay: Inhibition of multidrug resistance efflux pump in Mycobacterium aurum ATCC 23366 assessed as inhibition of ethidium bromide efflux by measuring relative fluorescence units for ethidium bromide accumulation at 1/4 times MIC incubated for 60 mins by fluorimetric assay
Summary of the method: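 Whole-cell efflux assay: early-log cells (OD600 ~0.8) adjusted to OD600 0.4, washed into PBS; 4-6x10^7 bacteria/mL with 0.4% glucose, 0.5 mg/L ethidium bromide substrate and compound at 1/4x MIC. Fluorescence ex 544/em 590 nm at 37 °C every minute for 60 min; accumulation scored 0-4 by relative fluorescence bands. Verapamil positive, PBS negative control.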

[5] = tested on: Mycobacterium tuberculosis; assay: Antimycobacterial activity against Mycobacterium tuberculosis mc'2-7000x assessed as inhibition of mycobacterial growth; assay type: functional
[6] = tested on: Mycolicibacterium smegmatis; assay: Antimycobacterial activity against Mycobacterium smegmatis str. MC2 155 ATCC 700084 assessed as inhibition of mycobacterial growth incubated for 24 hrs by MABA method; assay type: functional; conditions: MC2 155 ATCC 700084, 24 h
Mycolicibacterium aurum [7] = assay: Antimycobacterial activity against Mycobacterium aurum ATCC 23366 assessed as inhibition of mycobacterial growth incubated for 4 days; assay type: functional
Summary of the method: (§3)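 HT-SPOTi agar dilution: two-fold serial dilutions of compound were mixed into Middlebrook 7H10 agar with 0.05% glycerol and 10% OADC, giving a final range of 500–0.5 µg/mL. Each well was spotted with 2x10^3 CFU of early-to-mid-log culture. Plates were incubated at 35 or 37 °C until spots appeared in control wells. Controls were DMSO-only and isoniazid. The MIC was read, in triplicate.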

[8] = tested on: Mycobacterium tuberculosis; assay: Antimycobacterial activity against Mycobacterium tuberculosis mc'2-7000x assessed as inhibition of mycobacterial growth at 500 ug/ml; assay type: functional, organism-based
[9] = Selectivity index, ratio of GIC50 for cytotoxicity against mouse RAW264.7 cells to MIC for Mycobacterium tuberculosis H37Rv ATTC 27294; assay type: toxicity, cell-based; conditions: read-out: Selectivity Index
Summary of the method: (§4)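 SI = GIC50 / H37Rv MIC (agar spot assay). GIC50 from cells in RPMI-1640 + 10% FBS, 37 °C, 5% CO2; 10^5 cells/mL added to two-fold compound dilutions from 50 mg/mL stock, solvent control row. 48 h exposure, washes (THP-1 centrifuged), fresh medium plus 0.01% […], overnight; fluorescence ex 560/em 590 nm.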

Mycolicibacterium aurum [10] = assay: Antimycobacterial activity against Mycobacterium aurum ATCC 23366 assessed as inhibition of mycobacterial growth at 500 ug/ml incubated for 4 days; assay type: functional, organism-based; summary of the method: as §3
[11] = Selectivity index, ratio of GIC50 for cytotoxicity against human THP1 cells to MIC for Mycobacterium tuberculosis H37Rv ATTC 27294; assay type: toxicity, cell-based, THP-1; conditions: read-out: Selectivity Index; summary of the method: as §4
[12] = Cytotoxic activity against mouse RAW264.7 cells assessed as reduction in cell viability incubated for 48 hrs by […] based assay; summary of the method: as §2
[13] = tested on: Mycobacterium tuberculosis; assay: Antimycobacterial activity against Mycobacterium tuberculosis H37Rv ATTC 27294 assessed as inhibition of mycobacterial growth at 500 ug/ml incubated for 7 days; assay type: functional, organism-based; summary of the method: as §1

Row | Structure (SMILES) | MIC [1] [µM] | MIC ([2]; H37Rv ATTC 27294, 168 h) [µg/mL] | GI50 [3] | Activity (Mycolicibacterium aurum [4]) [RFU] | MIC [5] | MIC [6] [µg/mL] | MIC (Mycolicibacterium aurum [7]; ATCC 23366, 96 h) [µg/mL] | growth inhibition (GI) [8] | selectivity ratio [9] | GI50 at 48 h [3] [µg/mL] | growth inhibition (GI) (Mycolicibacterium aurum [10]) | selectivity ratio [11] | GI50 at 48 h [12] [µg/mL] | MIC (Mycolicibacterium aurum [7]) | MIC [2] | growth inhibition (GI) [13]
1 | CC(C)=CCC/C(C)=C/CNCCNC1C2CC3CC(C2)CC1C3 (stereo not drawn) [SQ109] | 0.5 (≈ 0.165 µg/mL) | 0.51 (≈ 1.54 µM) | Not Active | 2 | 2 µg/mL (≈ 6.05 µM) | 4 (≈ 12.1 µM) | 7.8 (≈ 23.6 µM) |  |  |  |  |  |  |  |  | 
2 | Cc1cc(/C=N\OCc2ccccc2)c(C)n1-c1ccc(F)cc1 |  | 25 (≈ 77.5 µM) |  |  | inactive |  |  | inactive |  |  |  |  |  |  |  | 
3 | NNC(=O)c1ccncc1 [ISONIAZID] |  | 0.24 (≈ 1.75 µM) | Not Active |  | inactive |  |  | inactive |  |  |  |  |  |  |  | 
4 | Cc1cc(CNOCc2ccccc2)c(C)n1-c1ccc(F)cc1 |  | > 125 |  | 4 | > 64 µg/mL | > 64 |  |  | < 1 | 292 (≈ 900 µM) | inactive | < 2.3 | 123 (≈ 379 µM) | inactive |  | 
5 | Cc1cc(CNOCc2ccccc2)c(C)n1-c1ccc(Cl)cc1 |  |  |  | 2 | > 64 µg/mL | > 64 |  |  |  | 67 (≈ 197 µM) | inactive |  | 133 (≈ 390 µM) | inactive | inactive | inactive
